Screening results from PubChem BioAssay.
Fh CTSL1 inh: cathepsin L1 inhibition, PFM18AAP counter-screen. recombinant F. hepatica cathepsin L1, Z-Leu-Arg-MCA fluorescence. inhibition, % at 5.96 µM. hit rate 0.49% among 300,000;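 active = inhibition above the mean of all tested compounds plus 3 SD, set per screening campaign, cut at about 17% in these data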;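 note: 0% = plate median of test compound wells and 100% = 1 µM Z-Phe-Ala-diazomethylketone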
Diaph act CS: diaphorase activation or chemical reduction counter-screen; Diaphorase/resazurin coupled assay, resorufin fluorescence, 16 min; hits give high values; 1 = vehicle wells, 0 = NADH-free wells; activation factor at 20 µM; hit rate 0.005% among 190,000;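 active = diaphorase activity raised at least twofold by the compound at 20 µM; inactive = activation factor below 2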
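Material: bacterial diaphorase enzyme (C. kluyveri); amount: enzyme 0.07 U/mL final; reagent: NADH substrate 0.114 mM plus resazurin dye 0.1 mM, final; doses: single compound dose of 20 µM, 1% DMSO final; timing: 16 min enzyme reaction, ambient temperature; measured by: fluorescence of resorufin, 544 nm excitation, 590 nm emission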
Diaphorase inh: inhibits diaphorase or chemically oxidizes, flagging diaphorase assay artifacts; AID 1217; inhibition, % at 20 µM; diaphorase resazurin-to-resorufin fluorescence, NADH, 16 min; bacterial (C. kluyveri) enzyme, not human; hit rate 0.69% among 190,000;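 active = primary screen inhibition at 20 µM above a set limit, cut at about 50% in these data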;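 note: plate controls were DMSO with full reaction for no effect and wells lacking NADH for full effect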
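System: Bacterial diaphorase enzyme (C. kluyveri) | Incubation: 16-min room-temperature incubation before reading | Benchmarks: No-NADH positive control and DMSO neutral control | Measured by: Resorufin fluorescence 544/590 nm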
ATG4B inhibitor: blocks human ATG4B protease cleavage of LC3 substrate. Q9Y4P1. ATG4B cleavage of LC3-PLA2, NBD-HPC fluorescence, 1 h. inhibition, % at 8.33 µM. hit rate 0.51% among 340,000; in the data active = inhibition above about 40%
Target sequence (Q9Y4P1 whole entry, looked up): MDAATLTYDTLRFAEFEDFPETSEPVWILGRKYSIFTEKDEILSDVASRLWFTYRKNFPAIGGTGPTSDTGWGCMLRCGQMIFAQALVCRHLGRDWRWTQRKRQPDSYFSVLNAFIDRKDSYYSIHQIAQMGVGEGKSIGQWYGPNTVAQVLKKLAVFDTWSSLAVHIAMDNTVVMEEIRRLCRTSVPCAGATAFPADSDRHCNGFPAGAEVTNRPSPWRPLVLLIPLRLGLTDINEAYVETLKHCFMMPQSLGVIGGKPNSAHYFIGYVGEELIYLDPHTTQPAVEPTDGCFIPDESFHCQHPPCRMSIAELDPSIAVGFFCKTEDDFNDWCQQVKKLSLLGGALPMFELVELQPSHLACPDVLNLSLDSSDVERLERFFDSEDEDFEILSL
HKDC1 inhibitor: blocks human hexokinase HKDC1 activity; inhibition, % at 20 µM; recombinant HKDC1, G6PDH/diaphorase resazurin coupled fluorescence; Q2TB90; hit rate 0.16% among 340,000;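 active = inhibition above about 35% when tested at 20 µM, limit read from the data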;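 note: plate controls were DMSO wells with enzyme for no effect and DMSO wells lacking enzyme for full effect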
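Incubation: 90 min at room temperature in dark / Material: recombinant HKDC1 (HK5) hexokinase enzyme, produced in-house / Quantity: enzyme 5 µg/mL final / Compound: one dose of 20 µM, 1% DMSO / Reagent: glucose and ATP substrates / Buffer or medium: Tris pH 8.0 buffer with MgCl2, Tween-20, BSA, BME / Technique: resorufin fluorescence at 613 nm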
ATG4B confirm: ATG4B (human) inhibition, single-dose confirmed; shares compounds with ATG4B inhibitor; ATG4B protease fluorescent substrate cleavage assay; inhibition, % at 8.33 µM; hit rate 92% among 320; in the data active = inhibition above about 39%
PLA2 counter: counter-screen for ATG4B inhibitors: human phospholipase A2; shares compounds with ATG4B inhibitor; purified PLA2, NBD-C6-HPC fluorescence, 45 min; inhibition, % at 8.33 µM; hit rate 66% among 1,600; AID 588402; in the data active = inhibition above about 50%
Target sequence (P04054 whole entry, looked up): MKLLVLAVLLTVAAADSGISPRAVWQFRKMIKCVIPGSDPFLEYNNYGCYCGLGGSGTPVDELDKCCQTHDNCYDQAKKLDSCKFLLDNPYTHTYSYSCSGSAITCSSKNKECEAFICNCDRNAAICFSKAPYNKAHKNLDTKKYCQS
Numbers without * were called inactive; / = not tested or not shown. Only some compounds are listed: those with a hit (about 1.4% of all), similar ones and a draw of the others.

SMILES	Fh CTSL1 inh	Diaph act CS	Diaphorase inh	ATG4B inhibitor	HKDC1 inhibitor	PLA2 counter	others
C=C(C)Cn1c(SCC(=O)N/N=C/c2c(O)ccc3ccccc23)nc2ccccc2c1=O	-4	1	2	41*	-18	-2	ATG4B confirm=56*
COc1cccc(CNS(=O)(=O)c2c(C)[nH]c(C)c2C(=O)N2CCCCC2)c1	-4	/	/	0	-2	/
COc1ccc(-c2oc3ccccc3c2C(=O)Oc2ccccc2)cc1	-2	/	/	0	-2	/
CC(/C=C1\SC(=S)N(c2ccc(C(=O)O)cc2)C1=O)=C\c1ccccc1	-1	/	/	52*	7	47	ATG4B confirm=44*
CCc1ccc(N2C(=O)CN(Cc3cccs3)C2=S)cc1	0	1	1	65*	10	81*
CCOC(=O)C1CCN(C(=O)c2ccc3c(=O)n4nc(Nc5cc(C)ccc5C)sc4nc3c2)CC1	6	/	/	8	3	/
CC(=O)c1ccc(NC(=O)CSc2nc3[nH]c(=O)cc(O)c3s2)cc1	/	/	/	2	2	/
Cc1cc(OC(=O)c2cccs2)ccc1C(C)C	2	0.8	16	42*	-1	47	ATG4B confirm=49*
O=C(O)C1C2CCC(C2)C1C(=O)Nc1cccc([N+](=O)[O-])c1 (stereo not given)	/	/	/	1	-2	/
CC(=O)Nc1ccc(S(=O)(=O)N2CCC(NC(=O)C(Cc3ccccc3F)NC(C)=O)CC2)cc1 (stereo not given)	/	/	/	-11	-6	/
CC(C)CSC1=NSC2=NC(=O)/C(=C\c3coc4ccccc4c3=O)C(=N)N12	2	0.7	32	50*	3	53*
N#Cc1sc(C(N)=O)c(-c2ccccc2)c1-c1ccccc1	-2	/	/	68*	-1	66*
C/C(CCc1oc2ccc(Cl)cc2c1-c1ccc(C)o1)=N\O	4	1	-3	46*	7	71*
O=C(O)c1cccc(CSc2nc(-c3ccc(Cl)cc3)cc(C(F)(F)F)n2)c1	5	0.9	11	52*	0	45	ATG4B confirm=62*
Cc1cc(C(=O)N/N=C/c2ccc(-c3cccc(Cl)c3Cl)o2)n[nH]1	1	1	-1	50*	-1	21
COc1ccc(CS(=O)(=O)CC(C)(O)c2ccccc2Cl)cc1 (stereo not given)	-3	/	/	2	-2	/
COc1ccc([C@@H]2CC(=O)c3c(O)cc(O)cc3O2)cc1O	1	/	/	-2	-4	/
COc1ccc(NC(=O)C(c2ccccn2)N(C(C)=O)c2ccc(C)cc2)cc1 (stereo not given)	1	0.9	7	0	-9	/
O=c1c2ccccc2nc(SCc2nnc(-c3ccccc3)o2)n1-c1ccccc1	-1	0.6	36	72*	0	73*
C[C@@]12CCC=C[C@H]1[C@H](c1ccc3ccccc3c1Br)N(Cc1ccccc1)C2=O	/	/	/	50*	16	76*
CC(C)C[C@@H](CN)NC(=O)c1nc[nH]c1C(=O)N[C@@H](C)C(=O)CNC[C@H](C)NC(=O)c1nc[nH]c1C(=O)N[C@@H](CC(=O)O)C(=O)O	/	/	/	-3	-6	/
O=C(Cn1cccc1C(=O)c1ccccc1)NCCc1ccc(Cl)cc1	1	/	/	45*	-3	53*
CCC(C)N(C(=O)COc1ccc(Br)cc1C=O)C1CCS(=O)(=O)C1 (stereo not given)	-1	/	/	42*	-5	48	ATG4B confirm=57*
CCCNc1nc2nc3ccccn3c(=O)c2cc1C(=O)NCCN1CCOCC1	0	/	/	2	-5	/
Oc1ccc(-c2cn3c(n2)SCC3)cc1	-2	1	4	-12	-10	/
SMILES	Fh CTSL1 inh	Diaph act CS	Diaphorase inh	ATG4B inhibitor	HKDC1 inhibitor	PLA2 counter	others
C=CCNC(=O)c1c(CS(=O)(=O)c2ccccc2)noc1C(=O)NCc1ccccc1	-1	/	/	-8	-6	/
Cc1ccc(NC(=S)NNc2ccc([N+](=O)[O-])cc2S(=O)(=O)Nc2ccccc2C(=O)O)cc1C	4	0.7	27	74*	7	71*
CCCOc1ccc2ccccc2c1/C=C1\SC(=O)NC1=O	1	/	/	/	5	34
O=C(c1ccc(Cl)cc1)c1ccc(CN2C(=O)c3ccccc3C2=O)o1	1	0.8	17	-4	7	/
CCOc1cc(C(N)=O)cc(Br)c1OC	-3	1.1	-6	-5	-2	/
Cc1c(Cl)cccc1NC(=S)NCc1cccn1C	2	0.9	12	47*	-3	66*
Cc1c(N)c(C(C)(C)C)cc(C(C)(C)C)c1[N+](=O)[O-]	2	0.8	23	10	-3	/
Cc1ccc(C)c(CSc2nnc(-c3cccs3)n2Cc2ccco2)c1	0	0.8	16	83*	-1	77*
CCCCN(C(=O)c1cccc(S(=O)(=O)N2CCN(C)CC2)c1)c1c(N)n(CCC)c(=O)[nH]c1=O	5	/	/	-6	-2	/
CCc1nnc(NS(=O)(=O)c2ccc(N/C=C\C(=O)c3ccc4ccccc4c3)cc2)s1	-1	0.7	25	50*	2	11	ATG4B confirm=59*
CCOC(=O)N1CCN(C(=O)Nc2ccc(NC(=O)N3CCN(C(=O)OCC)CC3)cc2)CC1	1	/	/	-9	-3	/
CCC1=NN2C(=N)/C(=C\c3cccn3-c3c(C)cccc3C)C(=O)N=C2S1	0	0.6	38	84*	6	87*
CCSC1=N/C(=C\c2ccc(C(=O)O)cc2)C(=O)S1	-1	0.8	18	-5	3	/
NS(=O)(=O)c1cccc(NC(=O)COC(=O)Cn2cc(C(F)(F)F)ccc2=O)c1	/	/	/	-6	-4	/
CCCCSc1nc2sc3c(c2c(=O)[nH]1)CC(C)(CC)OC3 (stereo not given)	-2	/	/	0	0	/
CCOc1ccc(C2=NNC(c3cccs3)=Nc3ccc(OC)cc32)cc1	1	0.8	24	59*	3	73*
Oc1ccccc1CN(Cc1ccco1)CC(O)COCc1ccc(Cl)cc1 (stereo not given)	0	0.8	17	40*	0	28
COc1ccc(-c2nc(CS(=O)(=O)CC(=O)NCc3ccccc3Br)c(C)o2)cc1	-2	/	/	84*	3	92*
CC1=NN(c2ccc(C(=O)O)cc2)C(=O)/C1=C\c1ccc(OC(=O)c2cccs2)cc1	1	0.5	48	85*	9	70*
Cc1cccc(CNc2ncnc3ccc(-c4ccccc4Cl)cc23)c1	/	/	/	51*	-4	52*
Cc1ccc(OCCOCCN2CCCCC2)c([N+](=O)[O-])c1	-2	1.1	-10	1	-10	/
